# Experimental data published in ChEMBL document CHEMBL3244066, “Inhibition of histidine decarboxylase. Derivatives of histidine” (J Med Chem, 1977).
# Peptide text beside a SMILES is read from it.
# Legend:
# [1] = molecular target: T1, Histidine decarboxylase (Rattus norvegicus) (UniProt P16453); experiment: Inhibition of histidine decarboxylase in Sprague-Dawley rat stomach assessed as decrease in 14CO2 production using L-histidine-carboxyl-14C as substrate at 0.004 mM by scintillation counting analysis
# T1 sequence (whole entry): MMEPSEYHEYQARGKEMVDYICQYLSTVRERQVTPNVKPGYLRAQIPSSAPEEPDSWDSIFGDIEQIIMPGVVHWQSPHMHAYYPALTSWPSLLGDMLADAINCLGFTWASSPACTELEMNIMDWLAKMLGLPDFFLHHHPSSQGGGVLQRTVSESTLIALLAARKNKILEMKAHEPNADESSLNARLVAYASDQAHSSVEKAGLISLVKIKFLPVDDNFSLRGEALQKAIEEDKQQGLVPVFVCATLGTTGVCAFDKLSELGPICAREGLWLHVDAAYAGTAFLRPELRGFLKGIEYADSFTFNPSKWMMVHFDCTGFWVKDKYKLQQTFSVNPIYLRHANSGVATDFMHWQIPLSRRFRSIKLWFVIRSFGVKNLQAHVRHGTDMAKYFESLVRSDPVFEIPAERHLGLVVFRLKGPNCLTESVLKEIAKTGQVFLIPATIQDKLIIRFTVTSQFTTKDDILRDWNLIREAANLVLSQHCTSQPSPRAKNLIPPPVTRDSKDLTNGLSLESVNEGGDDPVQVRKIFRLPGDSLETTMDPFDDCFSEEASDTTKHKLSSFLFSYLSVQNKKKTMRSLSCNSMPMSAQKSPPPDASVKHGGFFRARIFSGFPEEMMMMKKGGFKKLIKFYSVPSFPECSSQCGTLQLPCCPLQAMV
# How it was run: (§1)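 Enzyme from rat stomach: homogenized in 0.1 M K phosphate–0.1 mM pyridoxal phosphate, pH 6.9, at 0–4 °C. Then 39 000g and 100 000g spins and a 20–45% ammonium sulfate cut. Assayed in triplicate with 0.05 M K phosphate, pH 6.9, 0.03 mM PLP and 0.24 mM L-histidine-carboxyl-14C (final) for 30 min at 37 °C. Inhibitors were fresh in water, generally 0.1 mM. HCl-released 14CO2 was trapped on Hyamine paper for 1 h and counted. % inhibition was taken after blank subtraction.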
# Histidine decarboxylase = molecular target: T2, Histidine decarboxylase (Rattus norvegicus, UniProt P16453); experiment: Inhibition of histidine decarboxylase in Sprague-Dawley rat stomach assessed as decrease in 14CO2 production using L-histidine-carboxyl-14C as substrate by Dixon plot analysis
# T2 sequence (P16453 whole entry): T1 sequence (whole entry)
# How it was run: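 Ki from a Dixon plot of reciprocal activity versus inhibitor concentration. Used the ammonium sulfate–fractionated rat stomach extract, 0.24 mM L-histidine-carboxyl-14C, 0.03 mM PLP, pH 6.9 phosphate, 30 min at 37 °C, and Hyamine trapping of 14CO2 with scintillation counting. Inhibitor was run in duplicate at four concentrations from 1 to 50 μM.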
# [2] = molecular target: T1, Histidine decarboxylase (Rattus norvegicus); experiment: Inhibition of histidine decarboxylase in Sprague-Dawley rat stomach assessed as decrease in 14CO2 production using L-histidine-carboxyl-14C as substrate at 0.50 mM by scintillation counting analysis; how it was run: as §1
# [3] = molecular target: T1, Histidine decarboxylase (Rattus norvegicus); experiment: Inhibition of histidine decarboxylase in Sprague-Dawley rat stomach assessed as decrease in 14CO2 production using L-histidine-carboxyl-14C as substrate at 0.012 mM by scintillation counting analysis; how it was run: as §1
# [4] = molecular target: T1, Histidine decarboxylase (Rattus norvegicus); experiment: Inhibition of histidine decarboxylase in Sprague-Dawley rat stomach assessed as decrease in 14CO2 production using L-histidine-carboxyl-14C as substrate at 0.10 mM by scintillation counting analysis; how it was run: as §1
# [5] = molecular target: T1, Histidine decarboxylase (Rattus norvegicus); experiment: Inhibition of histidine decarboxylase in Sprague-Dawley rat stomach assessed as decrease in 14CO2 production using L-histidine-carboxyl-14C as substrate at 0.32 mM by scintillation counting analysis; how it was run: as §1
# [6] = molecular target: T1, Histidine decarboxylase (Rattus norvegicus); experiment: Inhibition of histidine decarboxylase in Sprague-Dawley rat stomach assessed as decrease in 14CO2 production using L-histidine-carboxyl-14C as substrate at 0.13 mM by scintillation counting analysis; how it was run: as §1
SMILES,inhibition [4] [%],further results
COC(=O)[C@@H](N)Cc1c[nH]cn1,,inhibition [1]: 50%; Ki (Histidine decarboxylase): 1800 nM
CC(=O)N[C@@H](Cc1c[nH]cn1)C(=O)O,,inhibition [2]: 0%
CCOC(=O)[C@@H](N)Cc1c[nH]cn1,,inhibition [3]: 50%
COC(=O)CCc1c[nH]cn1,10,
COC(=O)[C@@H](N)Cc1nc[nH]c1[N+](=O)[O-],3,
O=C(O)CCc1c[nH]cn1,,inhibition [6]: 9%
O=C(O)[C@@H](O)Cc1c[nH]cn1,,inhibition [6]: 0%
CCCC(Cc1c[nH]cn1)(C(=O)OC)[N+](=O)[O-] (racemic),32,
CCCC(N)(Cc1c[nH]cn1)C(=O)OC (racemic),2,
CCCCC(Cc1c[nH]cn1)(C(=O)OC)[N+](=O)[O-] (racemic),24,
CCCCC(N)(Cc1c[nH]cn1)C(=O)OC (racemic),0,
CCOC(=O)C(CC)(Cc1c[nH]cn1)[N+](=O)[O-] (racemic),5,
CCOC(=O)C(Cc1c[nH]cn1)(c1ccccc1)[N+](=O)[O-] (racemic),22,
CCOC(=O)C(N)(CC)Cc1c[nH]cn1 (racemic),13,
COC(=O)C(C)(Cc1c[nH]cn1)[N+](=O)[O-] (racemic),25,
COC(=O)C(C)(N)Cc1c[nH]cn1 (racemic),3,
O=C(O)C(Br)Cc1cnc[nH]1 (racemic),13,

# Further lines, with some results ahead:
inhibition [4] [%],SMILES,further results
19,C[C@](N)(Cc1c[nH]cn1)C(=O)O,inhibition [5]: 50%
0,C[n+]1c[nH]cc1C[C@H](N)C(=O)O,
0,Cn1cnc(C[C@H](N)C(=O)O)c1,
14,N[C@@H](Cc1cnc[nH]1)C(=O)NO,
0,N[C@@H](Cc1nc[nH]c1[N+](=O)[O-])C(=O)O,
0,N[C@@H](Cc1c[nH]cn1)C(=O)NCC(=O)O (H-His-Gly-OH),
3,CCCCC(N)(Cc1c[nH]cn1)C(=O)O (racemic),
62,CCCCOC(=O)C(N)Cc1c[nH]cn1 (racemic),
22,CCCOC(=O)C(N)Cc1c[nH]cn1 (racemic),
0,CNC(=O)C(N)Cc1c[nH]cn1 (racemic),
0,Cc1nc(CC(N)C(=O)O)c[nH]1 (racemic),
